From ChEMBL document CHEMBL3632620, “Synthesis, characterization, crystal structure determination and biological screening of novel N-1 and C5 alkyl substituted scaffolds of pyrimidine” (2015)
Converted amounts (≈) assume the structure as drawn. The source made the active and inactive calls. No cut-off for these calls is given here.

Tests used:
[1] = tested on: Staphylococcus epidermidis; assay: Antibacterial activity against Staphylococcus epidermidis ATCC 12228 assessed as growth inhibition at 100 ug/ml after 8 to 24 hrs by agar well diffusion method; format: functional
In short: (§1)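 Agar well diffusion on nutrient agar (peptone, yeast extract, NaCl, 2% agar, pH 7). Suspensions were set to 0.5 McFarland in sterile water, final inoculum 5x10^7 CFU/mL. Plates were swabbed and left 15 min, then ~4 mm wells received 100 µL compound in DMSO, with DMSO as control. Plates stood 2 h at room temperature, then 24 h at 37 °C. Inhibition zone diameter was measured.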

Escherichia coli [2] = assay: Antibacterial activity against Escherichia coli ATCC 8739 assessed as growth inhibition at 25 ug/ml after 8 to 24 hrs by agar well diffusion method; format: functional; conditions: read-out: DIZ; in short: as §1
Staphylococcus aureus [3] = assay: Antibacterial activity against Staphylococcus aureus ATCC 6538P assessed as growth inhibition at 100 ug/ml after 8 to 24 hrs by agar well diffusion method; format: functional; conditions: read-out: DIZ; in short: as §1
[4] = tested on: Salmonella enterica subsp. enterica serovar Abony; assay: Antibacterial activity against Salmonella abony NCTC 6017 assessed as growth inhibition at 100 ug/ml after 8 to 24 hrs by agar well diffusion method; format: functional; conditions: read-out: DIZ; in short: as §1
[5] = tested on: Salmonella enterica subsp. enterica serovar Abony; assay: Antibacterial activity against Salmonella abony NCTC 6017 after 24 to 48 hrs; format: functional
In short: (§2)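 Broth MIC in nutrient broth, pH 7.0. Inoculum came from a 16 h culture set to 0.5 McFarland, then diluted 10-fold to 1.2x10^7 CFU/mL. Compounds went from a 4 mg/mL DMSO stock to final 250 to 0.03 µg/mL. Controls were inoculum without compound and compound without inoculum. Incubation was 24-48 h at 37 °C. Then 5 µL was spotted onto agar for 24 h at 37 °C. MIC is the lowest concentration with no visible growth.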

Staphylococcus aureus [6] = assay: Antibacterial activity against Staphylococcus aureus ATCC 6538P after 24 to 48 hrs; format: functional; in short: as §2
Staphylococcus aureus [7] = assay: Antibacterial activity against Staphylococcus aureus ATCC 6538P assessed as growth inhibition at 25 ug/ml after 8 to 24 hrs by agar well diffusion method; format: functional; conditions: read-out: DIZ; in short: as §1
[8] = tested on: Salmonella enterica subsp. enterica serovar Abony; assay: Antibacterial activity against Salmonella abony NCTC 6017 assessed as growth inhibition at 25 ug/ml after 8 to 24 hrs by agar well diffusion method; format: functional; conditions: read-out: DIZ; in short: as §1
[9] = tested on: Staphylococcus epidermidis; assay: Antibacterial activity against Staphylococcus epidermidis ATCC 12228 assessed as growth inhibition at 25 ug/ml after 8 to 24 hrs by agar well diffusion method; format: functional; in short: as §1
Escherichia coli [10] = assay: Antibacterial activity against Escherichia coli ATCC 8739 after 24 to 48 hrs; format: functional; in short: as §2
[11] = tested on: Staphylococcus epidermidis; assay: Antibacterial activity against Staphylococcus epidermidis ATCC 12228 after 24 to 48 hrs; format: functional; in short: as §2
Escherichia coli [12] = assay: Antibacterial activity against Escherichia coli ATCC 8739 assessed as growth inhibition at 100 ug/ml after 8 to 24 hrs by agar well diffusion method; format: functional; conditions: read-out: DIZ; in short: as §1
[13] = tested on: Salmonella enterica subsp. enterica serovar Abony; assay: Antibacterial activity against Salmonella abony NCTC 6017 assessed as growth inhibition at 25 to 100 ug/ml at 12 hrs by agar well diffusion method; format: functional, organism-based
Staphylococcus aureus [14] = assay: Antibacterial activity against Staphylococcus aureus ATCC 6538P assessed as growth inhibition at 25 to 100 ug/ml at 12 hrs by agar well diffusion method; format: functional, organism-based
[15] = tested on: Staphylococcus epidermidis; assay: Antibacterial activity against Staphylococcus epidermidis ATCC 12228 assessed as growth inhibition at 25 to 100 ug/ml at 12 hrs by agar well diffusion method; format: functional, organism-based
Escherichia coli [16] = assay: Antibacterial activity against Escherichia coli ATCC 8739 assessed as growth inhibition at 25 to 100 ug/ml at 12 hrs by agar well diffusion method; format: functional, organism-based

Structure (SMILES)	MIC [5] [µg/mL]	MIC (Staphylococcus aureus [6]) [µg/mL]	MIC (Escherichia coli [10]) [µg/mL]	MIC [11] [µg/mL]	diameter of the inhibition zone (DIZ) [1]	zone of inhibition at 25 µg/mL (Escherichia coli [2]) [mm]	zone of inhibition at 100 µg/mL (Staphylococcus aureus [3]) [mm]	zone of inhibition at 100 µg/mL [4] [mm]	zone of inhibition at 25 µg/mL (Staphylococcus aureus [7]) [mm]	zone of inhibition at 25 µg/mL [8] [mm]	diameter of the inhibition zone (DIZ) [9]	zone of inhibition at 100 µg/mL (Escherichia coli [12]) [mm]	Activity [13]	zone of inhibition at 100 µg/mL ([1]; read-out: DIZ) [mm]	Activity (Staphylococcus aureus [14])	Activity [15]	Activity (Escherichia coli [16])
CN[C@@H]1[C@H](O[C@H]2[C@H](O[C@H]3[C@H](O)[C@@H](O)[C@H](N=C(N)N)[C@@H](O)[C@@H]3N=C(N)N)O[C@@H](C)[C@]2(O)C=O)O[C@@H](CO)[C@H](O)[C@H]1O [STREPTOMYCIN]	32 (≈ 55 µM)	32 (≈ 55 µM)	32 (≈ 55 µM)	> 250	inactive	14	16	18	12	25	inactive	16	–	–	–	–	–
CCOC(=O)C1(C)C(C)NC(=O)N(C)C1c1ccccc1 (configuration not stated)	125 (≈ 430 µM)	125 (≈ 430 µM)	68 (≈ 234 µM)	68 (≈ 234 µM)	–	12	10	10	10	9	inactive	13	inactive	14	inactive	inactive	inactive
CCOC(=O)C1(C)C(C)NC(=O)N(C)C1c1ccc(O)cc1 (configuration not stated)	68 (≈ 222 µM)	68 (≈ 222 µM)	125 (≈ 408 µM)	> 250	inactive	8	12	14	10	11	inactive	10	inactive	–	inactive	inactive	inactive
CCOC(=O)C1(C)C(C)NC(=S)N(C)C1c1ccc(O)cc1 (configuration not stated)	32 (≈ 99.2 µM)	32 (≈ 99.2 µM)	32 (≈ 99.2 µM)	> 250	inactive	17	15	20	13	16	inactive	20	inactive	–	inactive	inactive	inactive

The next lines start with results.

MIC [5] [µg/mL]	MIC (Staphylococcus aureus [6]) [µg/mL]	MIC (Escherichia coli [10]) [µg/mL]	MIC [11] [µg/mL]	Structure (SMILES)	diameter of the inhibition zone (DIZ) [1]	zone of inhibition at 25 µg/mL (Escherichia coli [2]) [mm]	zone of inhibition at 100 µg/mL (Staphylococcus aureus [3]) [mm]	zone of inhibition at 100 µg/mL [4] [mm]	zone of inhibition at 25 µg/mL (Staphylococcus aureus [7]) [mm]	zone of inhibition at 25 µg/mL [8] [mm]	diameter of the inhibition zone (DIZ) [9]	zone of inhibition at 100 µg/mL (Escherichia coli [12]) [mm]	Activity [13]	zone of inhibition at 100 µg/mL ([1]; read-out: DIZ) [mm]	Activity (Staphylococcus aureus [14])	Activity [15]	Activity (Escherichia coli [16])
32 (≈ 95.1 µM)	32 (≈ 95.1 µM)	16 (≈ 47.6 µM)	> 250	CCOC(=O)C1(C)C(C)NC(=S)N(C)C1c1ccc(OC)cc1 (configuration not stated)	inactive	15	16	15	12	16	inactive	22	inactive	–	inactive	inactive	inactive
16 (≈ 47.7 µM)	8 (≈ 23.9 µM)	32 (≈ 95.4 µM)	> 250	CCOC(=O)C1(C)C(C)NC(=O)N(C)C1c1ccccc1[N+](=O)[O-] (configuration not stated)	inactive	13	28	24	14	15	inactive	18	inactive	–	inactive	inactive	inactive
